According to ChEMBL document CHEMBL1157555, “Synthesis and pharmacological evaluation of novel 1,3,8- and 1,3,7,8-substituted xanthines as adenosine receptor antagonists” (Bioorg Med Chem, 2010):

Columns and labels:
Adenosine receptor A1 = target: T1, Adenosine receptor A1 (Homo sapiens, UniProt P30542); test: Displacement of [3H]DPCPX from human recombinant adenosine A1 receptor expressed in CHO cells by microplate beta scintillation counter; format: cell-based
T1 sequence (P30542 whole entry): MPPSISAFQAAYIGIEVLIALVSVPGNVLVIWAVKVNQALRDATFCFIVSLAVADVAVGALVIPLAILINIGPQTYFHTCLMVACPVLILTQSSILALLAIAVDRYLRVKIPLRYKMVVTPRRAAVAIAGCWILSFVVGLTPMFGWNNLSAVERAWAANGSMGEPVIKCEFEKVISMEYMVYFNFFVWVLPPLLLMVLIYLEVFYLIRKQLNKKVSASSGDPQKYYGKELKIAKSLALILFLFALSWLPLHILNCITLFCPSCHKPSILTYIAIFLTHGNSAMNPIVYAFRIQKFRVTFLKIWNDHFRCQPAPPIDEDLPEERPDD
Outline: (§1)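 Membranes from CHO cells expressing human A1 were labelled with 2 nM [3H]DPCPX. Non-specific binding was defined with (R)-PIA. Incubation ran 60 min at 25 °C, then samples were filtered and counted by beta scintillation. IC50 came from non-linear regression, and Ki from Cheng–Prusoff. Weak or poorly soluble compounds were reported as % inhibition of specific binding at a single concentration. Mean of 3 experiments, each in duplicate.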

Adenosine receptor A3 = target: T2, Adenosine receptor A3 (Homo sapiens, UniProt P0DMS8); test: Displacement of [3H]NECA from human recombinant adenosine A3 receptor expressed in human HeLa cells by microplate beta scintillation counter; format: cell-based
T2 sequence (P0DMS8 whole entry): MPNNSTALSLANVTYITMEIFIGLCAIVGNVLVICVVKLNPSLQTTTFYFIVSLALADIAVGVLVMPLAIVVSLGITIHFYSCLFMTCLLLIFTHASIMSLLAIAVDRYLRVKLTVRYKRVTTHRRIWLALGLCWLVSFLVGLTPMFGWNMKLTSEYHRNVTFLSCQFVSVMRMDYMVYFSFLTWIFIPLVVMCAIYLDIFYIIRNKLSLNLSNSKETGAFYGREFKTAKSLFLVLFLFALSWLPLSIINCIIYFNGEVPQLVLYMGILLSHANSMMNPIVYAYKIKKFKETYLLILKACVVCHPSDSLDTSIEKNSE
Outline: (§2)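 HeLa-A3 cell membranes were labelled with 30 nM [3H]NECA. Non-specific binding was defined with (R)-PIA. After 180 min at 25 °C, samples were filtered and counted by beta scintillation. Ki was calculated by Cheng–Prusoff from IC50 obtained by non-linear regression. Weak or poorly soluble compounds were reported as % inhibition of specific binding at a single concentration. Mean of 3 experiments in duplicate.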

Adenosine receptor A2b = target: T3, Adenosine receptor A2b (Homo sapiens, UniProt P29275); test: Displacement of [3H]DPCPX from human recombinant adenosine A2B receptor expressed in HEK293 cells by microplate beta scintillation counter; format: cell-based
T3 sequence (P29275 whole entry): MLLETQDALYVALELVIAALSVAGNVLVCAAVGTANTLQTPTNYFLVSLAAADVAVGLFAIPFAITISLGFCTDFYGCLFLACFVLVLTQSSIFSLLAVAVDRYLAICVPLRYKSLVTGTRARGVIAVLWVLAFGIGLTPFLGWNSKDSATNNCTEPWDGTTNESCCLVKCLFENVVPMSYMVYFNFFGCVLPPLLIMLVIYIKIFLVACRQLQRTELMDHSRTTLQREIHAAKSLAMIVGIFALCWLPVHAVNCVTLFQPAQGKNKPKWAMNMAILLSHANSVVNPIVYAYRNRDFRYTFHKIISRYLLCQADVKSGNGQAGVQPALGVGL
Outline: (§3)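 Membranes from HEK-293 cells expressing human A2B were labelled with 35 nM [3H]DPCPX. Incubation ran 30 min at 25 °C, followed by filtration and beta scintillation counting. IC50 was fitted by non-linear regression and converted to Ki by Cheng–Prusoff. Weak or poorly soluble compounds were given as % inhibition of specific binding at a single concentration. n = 3, each in duplicate.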

Homo sapiens [1] = species: Homo sapiens; test: Selectivity ratio of Ki for human adenosine A3 receptor to Ki for human adenosine A2B receptor
Outline: (§4)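 Ratios of Ki values at each human subtype to Ki at human A2B (HEK-293 membranes, [3H]DPCPX). Each Ki was derived by Cheng–Prusoff from IC50 of radioligand competition binding in membranes of transfected cells. Results are the mean of 3 experiments, each in duplicate.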

Adenosine receptor A2a [2] = target: T4, Adenosine receptor A2a (Homo sapiens, UniProt P29274); test: Displacement of [3H]ZM241385 from human recombinant adenosine A2A receptor expressed in human HeLa cells at 1 uM by microplate beta scintillation counter; format: cell-based
T4 sequence (P29274 whole entry): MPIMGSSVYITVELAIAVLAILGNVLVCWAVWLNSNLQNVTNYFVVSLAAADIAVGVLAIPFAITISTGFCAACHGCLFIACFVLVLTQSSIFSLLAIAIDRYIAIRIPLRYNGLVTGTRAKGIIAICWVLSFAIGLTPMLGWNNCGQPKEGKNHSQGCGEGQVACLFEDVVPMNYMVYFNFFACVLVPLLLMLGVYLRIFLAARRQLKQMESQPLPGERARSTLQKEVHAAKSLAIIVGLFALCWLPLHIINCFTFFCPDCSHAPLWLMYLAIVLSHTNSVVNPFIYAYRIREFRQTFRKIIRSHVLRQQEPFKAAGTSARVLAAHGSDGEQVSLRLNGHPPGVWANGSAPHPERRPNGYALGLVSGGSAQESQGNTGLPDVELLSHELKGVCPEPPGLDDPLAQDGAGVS
Outline: (§5)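 Competition used HeLa cell membranes expressing human A2A with [3H]ZM241385. Non-specific binding was set with NECA. Incubation was 30 min at 25 °C, then filtration and beta scintillation counting. IC50 from non-linear regression was converted to Ki (Cheng–Prusoff). Weak or poorly soluble compounds were reported as % inhibition of specific binding at a single concentration. Three experiments, each in duplicate.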

[3] = target: T5, Adenosine receptor A1 (Homo sapiens) (UniProt P30542); test: Displacement of [3H]DPCPX from human recombinant adenosine A1 receptor expressed in CHO cells at 1 uM by microplate beta scintillation counter; format: cell-based; outline: as §1
T5 sequence (whole entry): T1 sequence (P30542 whole entry)

[4] = target: T6, Adenosine receptor A3 (Homo sapiens) (UniProt P0DMS8); test: Displacement of [3H]NECA from human recombinant adenosine A3 receptor expressed in human HeLa cells at 1 uM by microplate beta scintillation counter; format: cell-based; outline: as §2
T6 sequence (whole entry): T2 sequence (P0DMS8 whole entry)

[5] = target: T7, Adenosine receptor A2b (Homo sapiens) (UniProt P29275); test: Displacement of [3H]DPCPX from human recombinant adenosine A2B receptor expressed in HEK293 cells at 1 uM by microplate beta scintillation counter; format: cell-based; outline: as §3
T7 sequence (whole entry): T3 sequence (P29275 whole entry)

Homo sapiens [6] = species: Homo sapiens; test: Selectivity ratio of Ki for human adenosine A1 receptor to Ki for human adenosine A2B receptor; outline: as §4
Adenosine receptor A2a [7] = target: T4, Adenosine receptor A2a; test: Displacement of [3H]ZM241385 from human recombinant adenosine A2A receptor expressed in human HeLa cells by microplate beta scintillation counter; format: cell-based; outline: as §5
Homo sapiens [8] = species: Homo sapiens; test: Selectivity ratio of Ki for human adenosine A2A receptor to Ki for human adenosine A2B receptor; outline: as §4

SMILES | Ki (Adenosine receptor A1) [nM] | Ki (Adenosine receptor A3) [nM] | Ki (Adenosine receptor A2b) [nM] | Ratio Ki (Homo sapiens [1]) | Activity (Adenosine receptor A2a [2]) [%] | Activity [3] [%] | Activity [4] [%] | Activity [5] [%] | Ratio Ki (Homo sapiens [6]) | Ki (Adenosine receptor A2a [7]) [nM] | Ratio Ki (Homo sapiens [8])
CCn1c(=O)c2c(nc(Cc3cccs3)n2C)n(Cc2ccccc2)c1=O | 389 |  | 372 |  |  |  | 6 |  | 1.1 | 759 | 2.1
Cn1c(=O)c2[nH]c(-c3cccs3)nc2n(CC2CCCCC2)c1=O | 219 |  |  |  | 29 |  | 41 | 34 |  |  | 
CCn1c(=O)c2c(nc(Cc3cccs3)n2C)n(Cc2cccs2)c1=O | 95.5 |  | 35.5 |  |  |  | 1 |  | 2.7 | 123 | 3.5
Cn1c(=O)c2[nH]c(Cc3cccs3)nc2n(CC2CCCCC2)c1=O |  |  |  |  | 11 | 42 | 2 | 2 |  |  | 
CCn1c(=O)c2[nH]c(Cc3c(F)cccc3F)nc2n(Cc2ccccc2)c1=O |  |  |  |  | 1 | 23 | 1 | 8 |  |  | 
CCCn1c(=O)c2c(nc(-c3ccccc3)n2C)n(CC2CCCO2)c1=O (stereo not drawn) |  | 631 |  |  | 25 | 38 |  | 41 |  |  | 
CCn1c(=O)c2c(nc(Cc3ccco3)n2C)n(Cc2cccs2)c1=O | 100 |  | 26.9 |  |  |  | 22 |  | 3.7 | 219 | 8.1
CCn1c(=O)c2[nH]c(Cc3ccco3)nc2n(Cc2ccccc2)c1=O |  |  |  |  | 9 | 23 | 30 | 34 |  |  | 
CCn1c(=O)c2[nH]c(Cc3c(F)cccc3F)nc2n(Cc2cccs2)c1=O |  |  |  |  | 21 | 28 | 38 | 52 |  |  | 
O=c1c2[nH]c(Cc3cccs3)nc2n(CC2CCCCC2)c(=O)n1CC1CCCCC1 |  |  |  |  | 50 | 4 | 16 | 1 |  |  | 
CCn1c(=O)c2c(nc(Cc3ccco3)n2C)n(Cc2ccccc2)c1=O |  |  | 282 |  |  | 29 | 14 |  |  | 1740 | 6.2
CCCn1c(=O)c2[nH]c(Cc3ccccc3)nc2n(CC2CCCO2)c1=O (stereo not drawn) |  |  |  |  | 24 | 2 | 10 | 32 |  |  | 
CCn1c(=O)c2[nH]c(Cc3ccccc3)nc2n(CCS(=O)(=O)CC)c1=O |  |  |  |  | 1 | 6 | 6 | 55 |  |  | 
CCn1c(=O)c2c(nc(Cc3c(F)cccc3F)n2C)n(Cc2cccs2)c1=O | 120 |  | 135 |  |  |  | 20 |  | 0.9 | 178 | 1.3
CCn1c(=O)c2[nH]c(Cc3ccco3)nc2n(Cc2cccs2)c1=O | 407 |  |  |  | 19 |  | 42 | 30 |  |  | 
CCn1c(=O)c2c(nc(Cc3c(F)cccc3F)n2C)n(Cc2ccccc2)c1=O |  |  |  |  | 28 | 21 | 4 | 48 |  |  | 
O=c1c2[nH]c(-c3cccs3)nc2n(CC2CCCCC2)c(=O)n1CC1CCCCC1 |  |  |  |  | 14 | 2 | 2 | 10 |  |  | 
CCn1c(=O)c2[nH]c(Cc3cccs3)nc2n(Cc2ccccc2)c1=O |  |  |  |  | 6 | 22 | 39 | 52 |  |  | 

Next, values leading:

Ki (Adenosine receptor A1) [nM] | Ki (Adenosine receptor A3) [nM] | Ki (Adenosine receptor A2b) [nM] | Ratio Ki (Homo sapiens [1]) | Activity (Adenosine receptor A2a [2]) [%] | Activity [3] [%] | Activity [4] [%] | Activity [5] [%] | Ratio Ki (Homo sapiens [6]) | Ki (Adenosine receptor A2a [7]) [nM] | Ratio Ki (Homo sapiens [8]) | SMILES
195 | 245 | 589 | 0.4 | 9 |  |  |  |  |  |  | CCCn1c(=O)c2[nH]c(-c3ccccc3)nc2n(CC[S+]([O-])CC)c1=O (stereo not drawn)
 |  |  |  | 20 | 29 | 0 | 32 |  |  |  | CCn1c(=O)c2[nH]c(-c3ccccc3)nc2n(CC[S+]([O-])CC)c1=O (stereo not drawn)
 |  |  |  | 7 | 10 | 18 | 1 |  |  |  | CCCn1c(=O)c2[nH]c(Cc3ccccc3)nc2n(CC[S+]([O-])CC)c1=O (stereo not drawn)
 |  |  |  | 13 | 22 | 2 | 5 |  |  |  | CCCn1c(=O)c2[nH]c(Cc3ccccc3)nc2n(CCOCC)c1=O
 |  |  |  | 28 | 19 | 17 | 46 |  |  |  | CCOCCn1c(=O)n(CC)c(=O)c2[nH]c(-c3ccc(-c4ccccc4)cc3)nc21
 |  |  |  | 13 | 15 | 15 | 2 |  |  |  | CCCn1c(=O)c2[nH]c(Cc3ccccc3)nc2n(CCS(=O)(=O)CC)c1=O
 |  |  |  | 6 | 39 | 47 | 24 |  |  |  | CCCn1c(=O)c2[nH]c(-c3ccccc3)nc2n(CCOCC)c1=O
 |  |  |  | 2 | 17 | 1 | 26 |  |  |  | CCCn1c(=O)c2c(nc(-c3ccccc3)n2C)n(CCSCC)c1=O
 |  |  |  | 4 | 7 | 17 | 22 |  |  |  | CCSCCn1c(=O)n(CC)c(=O)c2[nH]c(-c3ccc(-c4ccccc4)cc3)nc21
93.3 | 93.3 |  |  | 3 |  |  | 39 |  |  |  | CCCn1c(=O)c2[nH]c(-c3ccccc3)nc2n(CCS(=O)(=O)CC)c1=O
 |  |  |  | 0 | 35 | 35 | 18 |  |  |  | CCn1c(=O)c2[nH]c(-c3ccccc3)nc2n(CCS(=O)(=O)CC)c1=O
 |  |  |  | 8 | 33 | 1 | 12 |  |  |  | CCCn1c(=O)c2[nH]c(Cc3ccccc3)nc2n(CCSCC)c1=O
224 | 135 |  |  | 37 |  |  | 64 |  |  |  | CCCn1c(=O)c2[nH]c(-c3ccccc3)nc2n(CC2CCCO2)c1=O (stereo not drawn)
 |  |  |  | 0 | 34 | 10 | 5 |  |  |  | CCSCCn1c(=O)n(CC)c(=O)c2[nH]c(Cc3ccccc3)nc21
148 | 407 | 479 | 0.9 | 12 |  |  |  | 0.3 |  |  | CCSCCn1c(=O)n(CC)c(=O)c2[nH]c(-c3ccccc3)nc21
 |  |  |  | 0 | 5 | 3 | 0 |  |  |  | CCn1c(=O)c2[nH]c(Cc3ccccc3)nc2n(CC[S+]([O-])CC)c1=O (stereo not drawn)
